# Measured values collected from several papers.
# Compare with care: the assays were run in different laboratories.
# Target: Casein kinase I isoform gamma-2 (CSNK1G2, Homo sapiens, UniProt P78368)
Compound,observed,technique,tested at,remaining binding
N#CC1(c2ccccn2)CCN(Cc2cc(C(=O)N3CCCC3)c(=O)n3ccccc23)CC1,cell-free assay,competition with immobilised ligand,1 µM,76%
C[C@@H]1CCN(c2nccc(-c3cnn4ncccc34)n2)C1,binding,,1 µM,62%
O=C(N1CCS(=O)(=O)CC1)N1C[C@H](c2ccc(OC(F)(F)F)cc2)C[C@H](c2nc(C3CC3)no2)C1,cell-free assay,competition with immobilised ligand,1 µM,89%
CN(C)c1nccc(-c2cnc3ncccn23)n1,binding,,1 µM,89%
O=C(c1ccc(Nc2ncc(Cl)c(-c3cc4ccccc4s3)n2)cc1)N1CCC(N2CCCC2)CC1,binding,competition with immobilised ligand,1 µM,100%
Cn1cc(Cl)c2c(Oc3c(F)cc(Nc4cc(Cl)nc(N)n4)cc3F)ccnc21,cell-free assay,competition with immobilised ligand,0.1 µM,83%
COc1cnc(Nc2cccc(S(N)(=O)=O)c2)nc1N1CCN(c2ccccc2)CC1,binding,competition with immobilised ligand,1 µM,100%
CCN1CCN(Cc2ccc(C(=O)Nc3ccc(C)c(Oc4ccc5c(c4)CC(=O)N5)c3)cc2C(F)(F)F)CC1,binding,competition with immobilised ligand,1 µM,100%
N#Cc1ccccc1CSc1nnc2c(n1)[nH]c1ccccc12,binding,competition with immobilised ligand,10 µM,81%
COc1ccc2c(c1)O[C@@H](c1ccc(OC)c(OC)c1)C[C@H]2NC(=O)C1(c2ccc3c(c2)OC(F)(F)O3)CC1,cell-free assay,competition with immobilised ligand,1 µM,88%
Cc1cnc(Nc2ccc(C(=O)N3CCC(N4CCCC4)CC3)cc2)nc1-c1cc2ccccc2s1,binding,competition with immobilised ligand,1 µM,100%
CN(C)c1nccc(-c2cnn3ncccc23)n1,binding,,1 µM,85%
O=C(c1ccc(Nc2ncc(Cl)c(-c3ccc(Cl)s3)n2)cc1)N1CCC(N2CCCC2)CC1,binding,competition with immobilised ligand,1 µM,100%
CN(C)c1ncc(F)c(-c2cnn3ncccc23)n1,binding,,1 µM,90%
O=C(Nc1c[nH]nc1C(=O)NC1CCNCC1)c1cc(F)cc(F)c1,binding,competition with immobilised ligand,1 µM,100%
CC1CCCN1c1nccc(-c2cnn3ncccc23)n1 (stereo not drawn),binding,,1 µM,77%
Cc1c(C(=O)O)cc(-c2ccc(C3CCNCC3)cc2)c2ccc(-c3ccc(C(F)(F)F)cc3)cc12,cell-free assay,competition with immobilised ligand,1 µM,100%
N[C@H]1CCN(c2nccc(-c3cnn4ncccc34)n2)C1,binding,,1 µM,98%
CC1=C(C#N)C(c2ccc3c(c2)c(NC(=O)c2ccccc2C)nn3C)C(C#N)=C(C)N1,cell-free assay,competition with immobilised ligand,1 µM,95%
COc1ncc2cc3ccccc3nc2c1C#N,cell-free assay,competition with immobilised ligand,5 µM,98%
COc1cnc(Nc2cccc(S(N)(=O)=O)c2)nc1N1CCN(c2ccccc2)C(=O)C1,binding,competition with immobilised ligand,1 µM,96%
